# Assay outcomes: PubChem, Johns Hopkins Ion Channel Center
# KCNK3 inh = human KCNK3 channel inhibition, primary screen; AID 602410; 340,000 compounds, 0.84% hits; B-score at 10 µM; CHO-KCNK3 thallium flux, FluxOR fluorescence; active compounds read low; O14649;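 active means B-score under library mean minus 4 SD, starting fluorescence ratio at most library mean plus 5 SD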;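 further: more negative B-score means stronger inhibition of thallium flux through KCNK3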
# hERG protect = hERG (human) protection from proarrhythmic block; activation (rescue from dofetilide block), less the hit threshold, % at 10 µM; AID 1511; 310,000 compounds, 0.51% hits; CHO-hERG, FluxOR thallium flux, dofetilide IC70 present;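 active means activation above the mean of controls blocked by dofetilide plus 5 SD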;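 further: thallium influx through hERG after potassium depolarization seen as dye fluorescence rise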
# Kir21 block = Kir2.1 (mouse) channel inhibition | HEK293-Kir2.1, FluxOR thallium flux fluorescence; active compounds read low | 310,000 compounds, 0.85% hits | P35561 | AID 1672 | B-score at 10 µM;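 active means fluorescence ratio B-score at or below minus 3 SD of library scores, with starting-brightness B-score within 2 SD, cut at about -4.2 in these data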;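 further: channel flux triggered by added potassium and thallium sulfate stimulus; B-score of peak minus minimum fluorescence over baseline after thallium stimulus; more negative B-score means stronger Kir2.1 block with less thallium influx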
# Target sequence (P35561 whole entry, looked up): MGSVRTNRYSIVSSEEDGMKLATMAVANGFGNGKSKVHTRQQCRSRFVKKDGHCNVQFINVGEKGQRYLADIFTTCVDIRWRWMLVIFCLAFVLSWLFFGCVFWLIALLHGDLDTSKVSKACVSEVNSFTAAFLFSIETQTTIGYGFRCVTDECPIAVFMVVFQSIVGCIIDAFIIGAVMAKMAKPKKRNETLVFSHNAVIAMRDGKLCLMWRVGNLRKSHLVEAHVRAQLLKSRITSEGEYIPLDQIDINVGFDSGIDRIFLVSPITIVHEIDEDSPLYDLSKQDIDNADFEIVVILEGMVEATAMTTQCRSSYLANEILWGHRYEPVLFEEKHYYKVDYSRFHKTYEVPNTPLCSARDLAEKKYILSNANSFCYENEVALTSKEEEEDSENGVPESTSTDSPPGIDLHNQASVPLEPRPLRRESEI
# KCNQ1 act = potentiators or activators of human KCNQ1 potassium channel | P51787 | CHO-K1 KCNQ1, thallium flux FluxOR fluorescence; active compounds read high | B-score at 10 µM | 310,000 compounds, 0.35% hits;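 active means fluorescence ratio B-score, a plate-corrected score, at least three library SD, with initial intensity B-score within 5 SD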
#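 Schedule – 37 °C overnight plating, 90-min dark dye load, 20-min compound pretreatment · System – stable KCNQ1 CHO-K1 line · Probe or stimulus – thallium- and potassium-containing depolarizing buffer · Measured by – kinetic FluxOR fluorescence, 10 s baseline plus 110 s post-stimulus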
# KCNK9 inh = human KCNK9 channel inhibition. Q9NPC2. HEK293 KCNK9, FluxOR thallium flux fluorescence; active compounds read low. B-score at 10 µM. 310,000 compounds, 1.2% hits;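 active means ratio B-score over 3 SD below the library mean, with starting fluorescence within 5 SD of its mean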;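 further: negative B-score means less thallium flux so channel inhibition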
# KCNQ1 inh = inhibitors of human KCNQ1 potassium channel; P51787; CHO-K1 KCNQ1, FluxOR thallium flux fluorescence; active compounds read high; B-score at 10 µM; 310,000 compounds, 1.3% hits;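 active means compounds whose thallium flux B-score, printed positive for inhibition, exceeds three library SD while starting fluorescence stays within three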;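 further: channel opened by potassium depolarization with thallium stimulus after 20 min compound exposure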
# Numbers without * were called inactive; i = inactive; · = no result given. An excerpt weighted towards active compounds, which were near 3.8% of everything screened.
SMILES,KCNK3 inh,hERG protect,Kir21 block,KCNQ1 act,KCNK9 inh,KCNQ1 inh
Clc1ccc(SCc2cc(Cl)nc(-c3ccccc3)n2)cc1,i,-7,-0.7,i,-6.7*,i
Clc1ccc2c(N/N=C/c3cccc(Br)c3)ccnc2c1,i,-3,-0.73,i,i,9*
c1ccc(-c2nc(NCCCn3ccnc3)c3oc4ccccc4c3n2)cc1,i,-33,-4.4,i,i,i
CCCN1CCC(NC(=O)CCc2nnc(-c3ccccc3)o2)CC1,i,-14,0.21,i,i,i
O=C(Cc1cccc2ccccc12)N/N=C/c1ccc2cccc(O)c2n1,i,-7,0.83,i,i,i
CN(C)S(=O)(=O)N(Cc1ccc(Br)cc1)c1ccccc1,i,-8,-2.6,i,-7.4*,i
COC(=O)[C@@H]1C[C@H]2CC[C@H](O)C[C@H]2N1Cc1ccc(C)s1,i,-8,-0.68,i,i,i
c1ccc(CNc2ncnc3sccc23)cc1,i,-15,0.53,i,i,i
CCOC(=O)C1=C(C)NC(=O)NC1c1ccc(OCC(N)=O)cc1 (stereo unspecified),i,-4,-1.9,i,i,i
CCOC(=O)c1c(NC(=O)CSc2nnc(-c3ccccc3)n2CC)sc(C(C)=O)c1C,i,-4,0.54,i,i,i
Nc1nc2c(s1)CCCCCCCCCC2,i,-1,-7.4*,i,i,i
O=C(Nc1c[nH]c(=O)[nH]c1=O)c1ccc2c(c1)C(=O)N(c1cccc([N+](=O)[O-])c1)C2=O,i,1,1.9,i,i,i
COc1ccccc1C(=O)NNC(=O)C(=O)NCc1ccccc1,i,10*,0.1,7*,i,i
CCCCCCOc1ccc(NC(=O)CC2C(=O)N(CC)C(=S)N2Cc2ccco2)cc1 (stereo unspecified),i,-24,2,i,i,9*
NC(=S)NNc1cccc2cccnc12,i,-26,0.8,i,i,i
Fc1ccc(CNc2ccc(N3CCN(Cc4ccccc4)CC3)cc2)cc1,i,-14,-7.1*,i,i,i
Cc1cc(NC(=O)COC(=O)Cn2c(C)csc2=O)ccc1Br,i,-9,1.7,i,i,6*
CCN1C(=O)NC2=C(C(=O)c3ccccc32)C1c1ccccc1F (stereo unspecified),i,-10,0.79,i,i,i
COc1cc2c(cc1OC)C(C(=O)O)C(c1ccc(C)o1)N(C)C2=O (stereo unspecified),i,-6,1.4,i,i,i
COc1ccc(C(=O)Nc2cccc3ccccc23)cc1,i,-9,0.06,i,i,i
Cc1cc(C)n(-c2ccc(C(=O)Nc3cccc([N+](=O)[O-])c3)cc2)n1,i,-12,1,i,i,9*
CCC(C)Sc1cccc(-c2nc3cc(C)ccn3c2NCc2ccccc2)c1 (stereo unspecified),i,-5,-1.4,i,i,8*
c1ccc(NCc2nc3ccccc3n2CCOc2ccccc2)cc1,i,-5,-2.8,i,i,i
CC(C)Cn1c(=O)c(C(=O)Nc2ccncc2)c(O)c2ccccc21,i,-17,0.91,i,i,8*
C=CCSC(=C(C#N)C#N)c1cc2c([nH]1)CCCC2,i,-14,-0.29,i,i,8*
SMILES,KCNK3 inh,hERG protect,Kir21 block,KCNQ1 act,KCNK9 inh,KCNQ1 inh
c1ccc(-c2csc3ncnc(N4CCOCC4)c23)cc1,i,-11,-0.48,i,i,i
Cc1ccc(CNC(=O)C2(NC(=O)Nc3ccc(C)cc3)CCCCC2)cc1,i,4.6*,-0.29,i,i,i
O=C(COc1ccc(S(=O)(=O)N2CCc3ccccc32)cc1Cl)NCc1ccccn1,i,-3,-5.2*,i,i,i
CCn1nc([N+](=O)[O-])c(C(C#N)c2nc3ccccc3n2C)c(Cl)c1=O (stereo unspecified),i,-3,-1.9,i,i,i
Cc1cccc(CSC(Nc2ccc(F)cc2)=C(C#N)C#N)c1,i,-19,-4.5*,i,i,8*
O=C(Nc1nccs1)c1ccc(COc2ccccc2Br)o1,i,-5,-0.72,i,-7.1*,i
CCOC(=O)c1ccc(NC(=S)Nc2ccccc2)cc1,i,-14,1.1,i,i,i
CCCOC(=S)NC(=O)c1sc2ccccc2c1Cl,i,15*,0.2,49*,i,i
Cc1coc2cc3oc(=O)c(Cc4ccccc4)c(C)c3cc12,i,-2,1.1,i,i,i
COc1ccc(C(=O)/C=C/Nc2ccc(S(=O)(=O)Nc3ncccn3)cc2)cc1,·,-4,-0.41,i,i,i
Cc1ccc(C2CC(=O)Oc3cc(C)cc(C)c32)cc1 (stereo unspecified),i,·,·,·,·,·
CC1(C)CC(=O)c2c(O)cc(OCC(=O)N3CCN(c4ccc(F)cc4)CC3)cc2O1,i,-9,-2.4,i,i,i
Cc1cc(=O)oc2cc(NC(=O)C(C)Oc3ccc(F)cc3)ccc12 (stereo unspecified),i,-13,0.13,i,i,i
Cc1ccc(-n2nc3ccc(N)cc3n2)c(C)c1,i,7.0*,0.02,i,i,i
COc1ccc(CN(C)C(c2ccccc2)c2nnnn2-c2ccccc2C)c(OC)c1C (stereo unspecified),i,-20,0.89,i,-7.9*,i
Cc1cccc(N=Nc2c(C)c(C#N)c(O)[nH]c2=O)c1,i,-10,1.1,i,i,i
O=C(CSc1nccn1Cc1ccco1)Nc1ccccc1C(F)(F)F,i,-7,-1.9,i,i,i
O=C(NCc1ccc2c(c1)OCO2)C1CC(=O)N(C2CCCCCC2)C1 (stereo unspecified),i,5.4*,0.73,i,i,i
Cc1cc(C)c(NS(=O)(=O)c2cccc3cccnc23)c(C)c1,i,-10,-4.4*,i,i,i
